Columns and labels:
[1] = Fraction unbound in mouse plasma; assay type: ADME, cell-free
[2] = system: Mus musculus; assay: Induction of SMN protein levels in neonatal delta7 FVB mouse brain at 1 mg/kg, ip qd administered from postnatal day 3 to day 9 measured 1 hr post last dose by HTRF assay relative to control; assay type: functional
[3] = species: Homo sapiens; assay: Modulation of patient derived full length SMN2 pre mRNA splicing assessed as restoration of functional SMN2 to protein level
[4] = system: Salmonella typhimurium; assay: Genotoxicity in Salmonella typhimurium TA100 in presence of rat liver S9 fraction by Ames test; assay type: toxicity; details: salmonella enterica subsp. enterica serovar typhimurium
Method in brief: (§1)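 Ames plate incorporation: strains grown overnight at 37 °C in nutrient broth (TA102 with 0.3 μg/mL tetracycline). Compound at 20–2000 μg/plate in top agar with histidine/biotin, plus rat liver S9 mix (NADP, glucose 6-phosphate, KCl, MgCl2, pH 7.4 phosphate). Vogel–Bonner plates incubated 37 °C, 2 days; colonies counted by image analysis. Positive: dose-dependent ≥2-fold (TA1535, TA98) or ≥1.5-fold (TA97, TA100, TA102) rise over background.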

[5] = species: Homo sapiens; assay: Modulation of patient derived full length SMN2 pre mRNA splicing assessed as inclusion of exon 7
[6] = system: Salmonella typhimurium; assay: Genotoxicity in Salmonella typhimurium TA98 in presence of rat liver S9 fraction by Ames test; assay type: toxicity; details: salmonella enterica subsp. enterica serovar typhimurium; method in brief: as §1
[7] = Total AUC in wild type FVB mouse plasma at 10 mg/kg, po qd for 10 days by LC-MS/MS analysis; assay type: ADME, organism-based; set-up: dose 10 mg/kg, route oral, time AUCmax
[8] = system: Mus musculus; assay: Unbound AUC in neonatal […] FVB mouse plasma at 3 mg/kg, ip qd administered from postnatal day 3 to day 9 by LC-MS/MS analysis; assay type: ADME, organism-based; details: in vivo
Method in brief: (§2)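 Plasma AUC determined in a satellite group of neonatal (P10) wild-type mice dosed ip. Free AUC was calculated using the free fraction measured in serum from adult mice.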

[9] = system: Salmonella typhimurium; assay: Genotoxicity in Salmonella typhimurium TA97 in presence of rat liver S9 fraction by Ames test; assay type: toxicity; details: salmonella enterica subsp. enterica serovar typhimurium; method in brief: as §1
[10] = system: Mus musculus; assay: Induction of SMN protein levels in C/C-Allele SMA FVB mouse quadriceps muscle administered as po qd for 10 days measured 1 hr post last dose by HTRF assay; assay type: functional, organism-based
Method in brief: (§3)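 Adult C/C-allele SMA mice dosed orally once daily for 10 days at 1, 3 or 10 mg/kg. SMN protein in brain and quadriceps was expressed as % increase over vehicle-treated animals.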

[11] = system: Mus musculus; assay: Induction of SMN protein levels in C/C-Allele SMA FVB mouse brain at 10 mg/kg, po qd for 10 days measured 1 hr post last dose by HTRF assay relative to control; assay type: functional; method in brief: as §3
[12] = system: Mus musculus; assay: Induction of SMN protein levels in C/C-Allele SMA FVB mouse quadriceps muscle at 3 mg/kg, po qd for 10 days measured 1 hrs post last dose by HTRF assay relative to control; assay type: functional; method in brief: as §3
[13] = system: Mus musculus; assay: Induction of SMN protein levels in C/C-Allele SMA FVB mouse brain administered as po qd for 10 days measured 1 hr post last dose by HTRF assay; assay type: functional, organism-based; method in brief: as §3
[14] = Fraction unbound in human plasma; assay type: ADME, cell-free
[15] = Substrate activity at human P-gp; assay type: ADME
[16] = system: P-gp; assay: Substrate activity at mouse P-gp assessed as efflux ratio; assay type: ADME; details: not told
[17] = system: Salmonella typhimurium; assay: Genotoxicity in Salmonella typhimurium TA1535 in presence of rat liver S9 fraction by Ames test; assay type: toxicity; details: salmonella enterica subsp. enterica serovar typhimurium; method in brief: as §1
[18] = system: Mus musculus; assay: Induction of SMN protein levels in neonatal delta7 FVB mouse quadriceps muscle at 1 mg/kg, ip qd administered from postnatal day 3 to day 9 measured 1 hr post last dose by HTRF assay relative to control; assay type: functional
[19] = system: Mus musculus; assay: Induction of SMN protein levels in neonatal delta7 FVB mouse brain at 3 mg/kg, ip qd administered from postnatal day 3 to day 9 measured 1 hr post last dose by HTRF assay relative to control; assay type: functional
[20] = system: Mus musculus; assay: Induction of SMN protein levels in C/C-Allele SMA FVB mouse quadriceps muscle at 10 mg/kg, po qd for 10 days measured 1 hrs post last dose by HTRF assay relative to control; assay type: functional; method in brief: as §3
[21] = system: Mus musculus; assay: Induction of SMN protein levels in C/C-Allele SMA FVB mouse brain at 3 mg/kg, po qd for 10 days measured 1 hr post last dose by HTRF assay relative to control; assay type: functional; method in brief: as §3
[22] = system: Mus musculus; assay: Induction of SMN protein levels in C/C-Allele SMA FVB mouse brain at 1 mg/kg, po qd for 10 days measured 1 hr post last dose by HTRF assay relative to control; assay type: functional; method in brief: as §3
[23] = Ratio of drug level in wild type FVB mouse brain to plasma at 10 mg/kg, po; assay type: ADME, organism-based; details: read-out: BPR
[24] = system: Mus musculus; assay: Induction of SMN protein levels in neonatal delta7 FVB mouse brain administered as ip qd from postnatal day 3 to day 9 measured 1 hr post last dose by HTRF assay relative to control; assay type: functional, organism-based
[25] = system: Mus musculus; assay: Induction of SMN protein levels in neonatal delta7 FVB mouse brain at 0.3 mg/kg, ip qd administered from postnatal day 3 to day 9 measured 1 hr post last dose by HTRF assay relative to control; assay type: functional
[26] = Total AUC in neonatal wild type FVB mouse plasma at 3 mg/kg, ip qd for 10 days by LC-MS/MS analysis; assay type: ADME, organism-based; set-up: dose 3 mg/kg, route intraperitoneal, time AUCmax; method in brief: as §2
[27] = system: Mus musculus; assay: Induction of SMN protein levels in neonatal delta7 FVB mouse quadriceps muscle administered as ip qd from postnatal day 3 to day 9 measured 1 hr post last dose by HTRF assay relative to control; assay type: functional, organism-based
[28] = system: Mus musculus; assay: Unbound AUC in C/C-Allele SMA FVB mouse plasma at 10 mg/kg, po qd for 10 days by LC-MS/MS analysis; assay type: ADME, organism-based; details: in vivo, 240 h
[29] = system: Mus musculus; assay: Induction of SMN protein levels in C/C-Allele SMA FVB mouse quadriceps muscle at 1 mg/kg, po qd for 10 days measured 1 hrs post last dose by HTRF assay relative to control; assay type: functional; method in brief: as §3
[30] = system: Mus musculus; assay: Induction of SMN protein levels in neonatal delta7 FVB mouse quadriceps muscle at 3 mg/kg, ip qd administered from postnatal day 3 to day 9 measured 1 hr post last dose by HTRF assay relative to control; assay type: functional
[31] = system: Mus musculus; assay: Induction of SMN protein levels in neonatal delta7 FVB mouse quadriceps muscle at 0.3 mg/kg, ip qd administered from postnatal day 3 to day 9 measured 1 hr post last dose by HTRF assay relative to control; assay type: functional
[32] = system: Salmonella typhimurium; assay: Genotoxicity in Salmonella typhimurium TA102 in presence of rat liver S9 fraction by Ames test; assay type: toxicity; details: salmonella enterica subsp. enterica serovar typhimurium; method in brief: as §1

Row | Compound | Activity [2] [%] | EC1.5 [3] [nM] | Activity [4] | EC1.5 [5] [nM] | Activity [6] | AUC at 240 h [7] [ng·h/mL] | Activity [9] | Activity [11] [%] | Activity [17] | Activity [19] [%] | Activity [21] [%] | Activity [22] [%] | Activity [25] [%] | AUC at 240 h [26] [ng·h/mL] | Activity [32] | also measured
1 | Cc1cn2cc(NC(=O)c3ccc(N4CCNC(C)C4)cc3F)nc2c(C)n1 (stereo unspecified) | 75 | 98 | Toxic | 52 | Toxic | 7900 | Toxic | 102 | Toxic | 150 | 24 | 0 | 24 | 3900 | Toxic | fraction unbound [1]: 0.197; fAUC [8]: 790 ng·h/mL; Activity [10]: Dose-dependent effect; Activity [12]: 54%; Activity [13]: Dose-dependent effect; fraction unbound [14]: 0.186; Activity [15]: Not Active; efflux ratio [16]: 4.1; Activity [18]: 24%; Activity [20]: 152%; Kp [23]: 3.4; Activity [24]: Dose-dependent effect; Activity [27]: Dose-dependent effect; fAUC [28]: 1580 ng·h/mL; Activity [29]: 13%; Activity [30]: 140%; Activity [31]: 14%
2 | CCN1CCN(c2ccc3cc(-c4cn5cc(C)nc(C)c5n4)c(=O)oc3c2)C[C@@H]1C |  |  | Toxic |  | Toxic |  | Toxic |  | Toxic |  |  |  |  |  | Toxic | 
3 | CC[C@H]1CN(c2ccc(C(=O)Nc3cn4cc(C)nc4cn3)c(F)c2)CCN1 | 53 | 246 |  | 12 |  | 27100 |  | 260 |  | 100 | 81 | 22 | 26 | 4450 |  | 
4 | Cc1cn2cc(NC(=O)c3ccc(N4CCNCC4)cc3F)cc(F)c2n1 |  | 27 | Toxic | 11 | Toxic |  | Toxic |  | Toxic |  |  |  |  |  | Toxic | 
5 | Cc1cn2cc(NC(=O)c3ccc(N4CCNC(C)C4)cc3F)c(C)cc2n1 (stereo unspecified) |  | 152 | Non-Toxic | 40 | Non-Toxic |  | Non-Toxic |  | Non-Toxic |  |  |  |  |  | Non-Toxic | 

From ChEMBL document CHEMBL4049449, “Discovery of a Novel Class of Survival Motor Neuron 2 Splicing Modifiers for the Treatment of Spinal Muscular Atrophy” (J Med Chem, 2017)
